# Data from ChEMBL document CHEMBL2046408, “Design, synthesis and antimicrobial activities of nitroimidazole derivatives containing 1,3,4-oxadiazole scaffold as FabH inhibitors” (Bioorg Med Chem, 2012).
# Tests used:
# Bacillus subtilis = assay: Antibacterial activity against Bacillus subtilis ATCC 530 after 24 hrs by MTT assay; assay type: functional; conditions: ATCC 530, 24 h
# Procedure, shortened: (§1)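 Seeded broth in nutrient broth from 24 h bacterial cultures on nutrient agar at 37 °C. Suspension adjusted with sterile saline to 1 × 10⁴–10⁵ CFU. Compounds and reference drugs twofold serially diluted to 100, 50, 25, 12.5, 6.25 … µg/mL. MIC determined by MTT method.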
# Staphylococcus aureus = assay: Antibacterial activity against Staphylococcus aureus ATCC 25923 after 24 hrs by MTT assay; assay type: functional; conditions: ATCC 25923, 24 h; procedure, shortened: as §1
# Pseudomonas aeruginosa = assay: Antibacterial activity against Pseudomonas aeruginosa ATCC 27853 after 24 hrs by MTT assay; assay type: functional; conditions: ATCC 27853, 24 h; procedure, shortened: as §1
# Escherichia coli = assay: Antibacterial activity against Escherichia coli ATCC 25922/35128 after 24 hrs by MTT assay; assay type: functional; conditions: ATCC 25922/35128, 24 h; procedure, shortened: as §1
# [1] = Toxicity in RBC assessed as hemolysis; assay type: cell-based; conditions: erythrocyte
# [2] = inhibition of Escherichia coli FabH expressed in Escherichia coli BL21 (DE3) cells assessed as [3H]acetyl-CoA after 5 mins by liquid scintillation counting; conditions: in the assay text read “after 25 mins” for “after 5 mins”
# Procedure, shortened: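 His-tagged E. coli FabH was expressed in kanamycin-selected culture in LB at 37 °C, induced with 0.5 mM IPTG for 4 h, then Ni–NTA purified. Reactions were run in 20 mM sodium phosphate, pH 7.0, with holo-ACP. They were stopped with ice-cold 50% TCA, the protein was pelleted, and ³H incorporation into product was read by liquid scintillation. Inhibitors were added from DMSO stock, final DMSO ≤2%.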
# [3] = inhibition of Escherichia coli FabH expressed in Escherichia coli BL21 (DE3) cells assessed as [3H]acetyl-CoA after 25 mins by liquid scintillation counting
Compound,MIC (Bacillus subtilis) [µg/mL],MIC (Staphylococcus aureus) [µg/mL],MIC (Pseudomonas aeruginosa) [µg/mL],MIC (Escherichia coli) [µg/mL],LC30 [1] [µg/mL],IC50 [2] [µM],IC50 [3] [µM]
COc1cccc(Cc2nnc(Cn3c([N+](=O)[O-])cnc3C)o2)c1,25,50,12.5,25,,,
Cc1ccccc1Cc1nnc(Cn2c([N+](=O)[O-])cnc2C)o1,50,25,25,12.5,,,
NC[C@H]1O[C@H](O[C@H]2[C@H](O)[C@@H](O[C@H]3O[C@H](CO)[C@@H](O)[C@H](N)[C@H]3O)[C@H](N)C[C@@H]2N)[C@H](O)[C@@H](O)[C@@H]1O [KANAMYCIN],1.56,1.56,3.13,3.13,,,
Cc1ncc([N+](=O)[O-])n1Cc1nnc(Cc2ccc(Cl)cc2)o1,50,25,12.5,50,,,
COc1ccccc1-c1nnc(Cn2c([N+](=O)[O-])cnc2C)o1,1.56,3.13,1.56,1.56,> 10000,4.3,
Cc1ncc([N+](=O)[O-])n1Cc1nnc(Cc2ccc([N+](=O)[O-])cc2)o1,25,50,25,25,,,
Cc1ncc([N+](=O)[O-])n1Cc1nnc(-c2ccc([N+](=O)[O-])cc2)o1,25,25,12.5,12.5,> 10000,,40.5
Cc1ncc([N+](=O)[O-])n1Cc1nnc(Cc2cccc(Br)c2)o1,25,50,6.25,25,,,
Cc1ncc([N+](=O)[O-])n1Cc1nnc(-c2ccc(F)cc2)o1,12.5,25,25,12.5,> 10000,18.6,
Cc1ncc([N+](=O)[O-])n1Cc1nnc(-c2cccc(F)c2)o1,> 100,> 100,> 100,> 100,,,
Cc1ncc([N+](=O)[O-])n1Cc1nnc(-c2cccc(Br)c2)o1,6.25,25,25,6.25,> 10000,16.9,
COc1ccccc1Cc1nnc(Cn2c([N+](=O)[O-])cnc2C)o1,25,25,12.5,50,,,
COc1cccc(-c2nnc(Cn3c([N+](=O)[O-])cnc3C)o2)c1,6.25,12.5,12.5,12.5,> 10000,9.4,
Cc1ncc([N+](=O)[O-])n1Cc1nnc(Cc2ccc(F)cc2)o1,50,25,12.5,25,,,
Cc1ncc([N+](=O)[O-])n1Cc1nnc(-c2ccc(Br)cc2)o1,12.5,50,25,25,> 10000,43.8,
Cc1ncc([N+](=O)[O-])n1Cc1nnc(Cc2cccc(F)c2)o1,> 100,> 100,> 100,> 100,,,
Cc1ccccc1-c1nnc(Cn2c([N+](=O)[O-])cnc2C)o1,1.56,6.25,3.13,1.56,> 10000,,5.1
Cc1ncc([N+](=O)[O-])n1Cc1nnc(-c2ccc(Cl)cc2)o1,12.5,25,12.5,12.5,> 10000,28.3,
Cc1ncc([N+](=O)[O-])n1Cc1nnc(Cc2ccc(Br)cc2)o1,50,50,25,50,,,
